How the values were obtained:
[1] = system: Rattus norvegicus; assay: Antihypertensive activity in spontaneously hypertensive rats (SHR) measured by percentage fall in arterial pressure (AP) at 25 mg/kg administered perorally at 3 h; type: functional, Artery; details: route oral
Summary of the method: (§1)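 Oral dosing at 2.5 mL/kg to unanesthetized male and female Okamoto-strain SHR (8 weeks old, 300–350 g, systolic pressure ≥190 mmHg, heart rate 400–650 beats/min), five per dose. Vehicle was normal saline or saline with 0.2% (carboxymethyl)cellulose and 1.0% Tween 80. AP measured on the tail by mechanical transduction at set times; expressed as percentage fall from control.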

[2] = system: Rattus norvegicus; assay: Antihypertensive activity in spontaneously hypertensive rats (SHR) measured by percentage fall in arterial pressure (AP) at 25 mg/kg administered perorally at 5 h; type: functional, Artery; details: route oral; summary of the method: as §1
[3] = system: Rattus norvegicus; assay: Antihypertensive activity in spontaneously hypertensive rats (SHR) measured by percentage fall in arterial pressure (AP) at 5 mg/kg administered intraperitoneally at 1 h; type: functional, Artery; details: route intraperitoneal
Summary of the method: (§2)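 Unanesthetized Okamoto-strain SHR, male and female, 8 weeks old, 300–350 g, systolic pressure ≥190 mmHg, heart rate 400–650 beats/min; five animals per dose. Given ip at 2.5 mL/kg, dissolved or suspended in normal saline or saline with 0.2% (carboxymethyl)cellulose and 1.0% Tween 80. Tail AP and CR recorded by mechanical transduction at set times; reported as percentage fall from control.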

[4] = system: Rattus norvegicus; assay: Antihypertensive activity in spontaneously hypertensive rats (SHR) measured by percentage fall in arterial pressure (AP) at 5 mg/kg administered intraperitoneally at 24 h; type: functional, Artery; details: route intraperitoneal; summary of the method: as §2
[5] = system: Rattus norvegicus; assay: Antihypertensive activity in spontaneously hypertensive rats (SHR) measured by percentage fall in arterial pressure (AP) at 5 mg/kg administered intraperitoneally at 5 h; type: functional, Artery; details: route intraperitoneal; summary of the method: as §2
[6] = system: Rattus norvegicus; assay: Antihypertensive activity in spontaneously hypertensive rats (SHR) measured by percentage fall in arterial pressure (AP) at 25 mg/kg administered intraperitoneally at 5 h; type: functional, Artery; details: route intraperitoneal; summary of the method: as §2
[7] = system: Rattus norvegicus; assay: Antihypertensive activity in spontaneously hypertensive rats (SHR) measured by percentage fall in arterial pressure (AP) at 25 mg/kg administered perorally at 1 h; type: functional, Artery; details: route oral; summary of the method: as §1
[8] = system: Rattus norvegicus; assay: Antihypertensive activity in spontaneously hypertensive rats (SHR) measured by percentage fall in cardiac rhythm (CR) at 1 mg/kg administered intraperitoneally at 3 h; type: functional, Heart; details: route intraperitoneal; summary of the method: as §2
[9] = system: Rattus norvegicus; assay: Antihypertensive activity in spontaneously hypertensive rats (SHR) measured by percentage fall in cardiac rhythm (CR) at 1 mg/kg administered intraperitoneally at 5 h; type: functional, Heart; details: route intraperitoneal; summary of the method: as §2
[10] = system: Rattus norvegicus; assay: Antihypertensive activity in spontaneously hypertensive rats (SHR) measured by percentage fall in cardiac rhythm (CR) at 25 mg/kg administered intraperitoneally at 1 h; type: functional, Heart; details: route intraperitoneal; summary of the method: as §2
[11] = system: Rattus norvegicus; assay: Antihypertensive activity in spontaneously hypertensive rats (SHR) measured by percentage fall in cardiac rhythm (CR) at 25 mg/kg administered perorally at 3 h; type: functional, Heart; details: route oral
Summary of the method: (§3)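 Conscious SHR (Okamoto strain), 8 weeks old, male and female, 300–350 g, systolic BP ≥190 mmHg, CR 400–650 beats/min. Given ip or po at 2.5 mL/kg in normal saline or saline with 0.2% (carboxymethyl)cellulose and 1.0% Tween 80. Tail AP and CR recorded by mechanical transduction at 1, 3, 5 and 24 h, five animals per dose. Effect expressed as % fall versus control.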

[12] = system: Rattus norvegicus; assay: Antihypertensive activity in spontaneously hypertensive rats (SHR) measured by percentage fall in cardiac rhythm (CR) at 25 mg/kg administered perorally at 5 h; type: functional, Heart; details: route oral; summary of the method: as §3
[13] = system: Rattus norvegicus; assay: Antihypertensive activity in spontaneously hypertensive rats (SHR) measured by percentage fall in cardiac rhythm (CR) at 5 mg/kg administered intraperitoneally at 1 h; type: functional, Heart; details: route intraperitoneal; summary of the method: as §3
[14] = system: Rattus norvegicus; assay: Antihypertensive activity in spontaneously hypertensive rats (SHR) measured by percentage fall in cardiac rhythm (CR) at 5 mg/kg administered intraperitoneally at 24 h; type: functional, Heart; details: route intraperitoneal; summary of the method: as §3
[15] = system: Rattus norvegicus; assay: Antihypertensive activity in spontaneously hypertensive rats (SHR) measured by percentage fall in cardiac rhythm (CR) at 5 mg/kg administered intraperitoneally at 3 h; type: functional, Heart; details: route intraperitoneal; summary of the method: as §3
[16] = system: Rattus norvegicus; assay: Antihypertensive activity in spontaneously hypertensive rats (SHR) measured by percentage fall in cardiac rhythm (CR) at 5 mg/kg administered intraperitoneally at 5 h; type: functional, Heart; details: route intraperitoneal; summary of the method: as §3
[17] = system: Rattus norvegicus; assay: Antihypertensive activity in spontaneously hypertensive rats (SHR) measured by percentage fall in cardiac rhythm (CR) at 1 mg/kg administered intraperitoneally at 1 h; type: functional, Heart; details: route intraperitoneal; summary of the method: as §2
[18] = system: Rattus norvegicus; assay: Antihypertensive activity in spontaneously hypertensive rats (SHR) measured by percentage fall in cardiac rhythm (CR) at 25 mg/kg administered intraperitoneally at 24 h; type: functional, Heart; details: route intraperitoneal; summary of the method: as §2
[19] = system: Rattus norvegicus; assay: Antihypertensive activity in spontaneously hypertensive rats (SHR) measured by percentage fall in cardiac rhythm (CR) at 25 mg/kg administered intraperitoneally at 3 h; type: functional, Heart; details: route intraperitoneal; summary of the method: as §2
[20] = system: Rattus norvegicus; assay: Antihypertensive activity in spontaneously hypertensive rats (SHR) measured by percentage fall in cardiac rhythm (CR) at 25 mg/kg administered intraperitoneally at 5 h; type: functional, Heart; details: route intraperitoneal; summary of the method: as §3
[21] = system: Rattus norvegicus; assay: Antihypertensive activity in spontaneously hypertensive rats (SHR) measured by percentage fall in cardiac rhythm (CR) at 25 mg/kg administered perorally at 1 h; type: functional, Heart; details: route oral; summary of the method: as §3
[22] = system: Rattus norvegicus; assay: Antihypertensive activity in spontaneously hypertensive rats (SHR) measured by percentage fall in arterial pressure (AP) at 1 mg/kg administered intraperitoneally at 3 h; type: functional, Artery; details: route intraperitoneal; summary of the method: as §2
[23] = system: Rattus norvegicus; assay: Antihypertensive activity in spontaneously hypertensive rats (SHR) measured by percentage fall in arterial pressure (AP) at 25 mg/kg administered intraperitoneally at 1 h; type: functional, Artery; details: route intraperitoneal; summary of the method: as §2
[24] = system: Rattus norvegicus; assay: Antihypertensive activity in spontaneously hypertensive rats (SHR) measured by percentage fall in arterial pressure (AP) at 25 mg/kg administered intraperitoneally at 24 h; type: functional, Artery; details: route intraperitoneal; summary of the method: as §2
[25] = system: Rattus norvegicus; assay: Antihypertensive activity in spontaneously hypertensive rats (SHR) measured by percentage fall in arterial pressure (AP) at 25 mg/kg administered intraperitoneally at 3 h; type: functional, Artery; details: route intraperitoneal; summary of the method: as §2
[26] = system: Rattus norvegicus; assay: Antihypertensive activity in spontaneously hypertensive rats (SHR) measured by percentage fall in arterial pressure (AP) at 5 mg/kg administered intraperitoneally at 3 h; type: functional, Artery; details: route intraperitoneal; summary of the method: as §2
[27] = system: Cavia porcellus; assay: Effect on thromboxane synthetase activity on ex vivo platelet aggregation induced by PGE-2 at 50 mg/kg expressed as percent increase; type: functional
Summary of the method: (§4)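 Fasted male or female guinea pigs (250–300 g, five per group) dosed orally in normal saline or saline with 0.2% (carboxymethyl)cellulose/1.0% Tween 80; controls given vehicle. Under ether, cardiac blood collected into 3.8% citrate. PRP adjusted to […] and aggregation induced by ADP (second wave) or AA, read by absorbance aggregometry. PGE2 and TXB2 measured by RIA.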

[28] = system: Cavia porcellus; assay: Effect on thromboxane synthetase activity on ex vivo platelet aggregation induced by PGE-2 at 100 mg/kg expressed as percent increase; type: functional; summary of the method: as §4
[29] = Effect on thromboxane synthetase activity on in vitro platelet aggregation induced by AA at 10e -5 M expressed as percent increase in PGE-2; type: functional, Homo sapiens
Summary of the method: (§5)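 Human citrated PRP adjusted to 200 000 […], compound at 10^-5 M final in saline/10% ethylene glycol, incubated at 37 °C. Aggregation induced with arachidonic acid 0.6 mM and read by Born absorbance aggregometry. PGE2 and TXB2 in the aggregated samples measured by radioimmunoassay. n = 5.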

[30] = Effect on PGI-2 release from rat aortic tissue at a final concentration of 10e -4 for an incubation time of 10 minutes; type: functional
Summary of the method: (§6)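 Female Wistar rats (200–220 g) received heparin 200 IU/kg ip and were killed 10 min later. Aortic pieces of about 25 mm² were washed in ice-cold oxygenated Krebs–Henseleit buffer, then incubated in 1 mL buffer at 37 °C. Compound at 10^-4 M final was added 10 min before tissue transfer. PGI2 release was read as antiaggregatory activity of the incubate on ADP (2×10^-6 M)-induced human PRP aggregation and by 6-keto-PGF1α RIA. n = 4.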

[31] = Effect on PGI-2 release from rat aortic tissue at a final concentration of 10e -4 for an incubation time of 25 minutes; type: functional; summary of the method: as §6
[32] = Effect on PGI-2 release from rat aortic tissue at a final concentration of 10e -4 for an incubation time of 30 minutes; type: functional; summary of the method: as §6
[33] = Effect on PGI-2 release from rat aortic tissue at a final concentration of 10e -4 for an incubation time of 35 minutes; type: functional; summary of the method: as §6
[34] = molecular target: T1, Thromboxane-A synthase (Homo sapiens) (UniProt P24557); assay: Effect on thromboxane synthetase activity on ex vivo platelet aggregation induced by TXB2 at 100 mg/kg expressed as percent increase; type: functional, organism-based; design: dose 100 mg/kg; details: Cavia porcellus; summary of the method: as §4
T1 sequence (whole entry): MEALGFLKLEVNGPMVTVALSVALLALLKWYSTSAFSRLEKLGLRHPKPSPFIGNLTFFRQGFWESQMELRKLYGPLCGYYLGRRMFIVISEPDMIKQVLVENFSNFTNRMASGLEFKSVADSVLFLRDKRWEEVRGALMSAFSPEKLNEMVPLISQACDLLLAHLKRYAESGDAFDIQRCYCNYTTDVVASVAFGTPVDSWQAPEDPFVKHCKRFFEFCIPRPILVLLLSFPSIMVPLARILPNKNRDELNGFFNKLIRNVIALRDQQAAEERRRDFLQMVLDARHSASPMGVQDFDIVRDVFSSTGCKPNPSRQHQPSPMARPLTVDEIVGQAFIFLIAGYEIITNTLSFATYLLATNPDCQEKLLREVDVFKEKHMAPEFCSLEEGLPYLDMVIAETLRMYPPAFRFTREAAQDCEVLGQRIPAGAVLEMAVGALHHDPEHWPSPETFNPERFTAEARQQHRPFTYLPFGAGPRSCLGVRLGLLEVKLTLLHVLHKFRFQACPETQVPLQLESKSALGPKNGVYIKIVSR

[35] = molecular target: T1, Thromboxane-A synthase (Homo sapiens); assay: Effect on thromboxane synthetase activity on ex vivo platelet aggregation induced by TXB2 at 50 mg/kg expressed as percent increase; type: functional, organism-based; design: dose 50 mg/kg; details: Cavia porcellus; summary of the method: as §4
[36] = molecular target: T1, Thromboxane-A synthase (Homo sapiens); assay: Effect on thromboxane synthetase activity on in vitro platelet aggregation induced by AA at 10e -5 M expressed as percent […] in TXB2; type: functional; summary of the method: as §5

Compound: Br.Br.NNc1[nH]ncc2c3cc(O)ccc3nc1-2
- Decrease in AP [1]: 27%
- Decrease in AP [2]: 8%
- Decrease in AP [3]: 27%
- Decrease in AP [4]: 6%
- Decrease in AP [5]: 10%
- Decrease in AP [6]: 63%
- Decrease in AP [7]: 29%
- Decrease in CR [8]: 13%
- Decrease in CR [9]: 19%
- Decrease in CR [10]: 19%
- Decrease in CR [11]: 24%
- Decrease in CR [12]: 8%
- Decrease in CR [13]: 64%
- Decrease in CR [14]: 28%
- Decrease in CR [15]: 30%
- Decrease in CR [16]: 24%
- Decrease in CR [17]: 22%
- Decrease in CR [18]: 18%
- Decrease in CR [19]: 16%
- Decrease in CR [20]: 44%
- Decrease in CR [21]: 17%
- Decrease in AP [22]: -6%
- Decrease in AP [23]: 70%
- Decrease in AP [24]: 28%
- Decrease in AP [25]: 67%
- Decrease in AP [26]: 16%

Compound: CC(=O)Oc1ccccc1C(=O)O [ASPIRIN]
- Increase [27]: 0%
- Increase [28]: 0%
- Increase [29]: 0%
- Inhibition [30]: 80%
- Inhibition [31]: 80%
- Inhibition [32]: 80%
- Inhibition [33]: 80%
- inhibition [34]: 100%
- inhibition [35]: 100%
- inhibition [36]: 100%

Source: ChEMBL document CHEMBL1123757, “Selective thromboxane synthetase inhibitors and antihypertensive agents. New derivatives of 4-hydrazino-5H-pyridazino[4,5-b]indole, 4-hydrazinopyridazino[4,5-a]indole, and related compounds” (J Med Chem, 1987)
